Active and inactive are the calls of the source. The rule behind the calls is not given here.
Assays:
[1] = biological target: T1, Parathyroid hormone/parathyroid hormone-related peptide receptor (Homo sapiens) (UniProt Q03431); test: Agonist activity at extracellular domain truncate human PTH1 receptor expressed in GD5 cells assessed as induction of cAMP after 12 to 20 mins by luciferase reporter gene assay; type: functional, cell-based
T1 sequence (whole entry): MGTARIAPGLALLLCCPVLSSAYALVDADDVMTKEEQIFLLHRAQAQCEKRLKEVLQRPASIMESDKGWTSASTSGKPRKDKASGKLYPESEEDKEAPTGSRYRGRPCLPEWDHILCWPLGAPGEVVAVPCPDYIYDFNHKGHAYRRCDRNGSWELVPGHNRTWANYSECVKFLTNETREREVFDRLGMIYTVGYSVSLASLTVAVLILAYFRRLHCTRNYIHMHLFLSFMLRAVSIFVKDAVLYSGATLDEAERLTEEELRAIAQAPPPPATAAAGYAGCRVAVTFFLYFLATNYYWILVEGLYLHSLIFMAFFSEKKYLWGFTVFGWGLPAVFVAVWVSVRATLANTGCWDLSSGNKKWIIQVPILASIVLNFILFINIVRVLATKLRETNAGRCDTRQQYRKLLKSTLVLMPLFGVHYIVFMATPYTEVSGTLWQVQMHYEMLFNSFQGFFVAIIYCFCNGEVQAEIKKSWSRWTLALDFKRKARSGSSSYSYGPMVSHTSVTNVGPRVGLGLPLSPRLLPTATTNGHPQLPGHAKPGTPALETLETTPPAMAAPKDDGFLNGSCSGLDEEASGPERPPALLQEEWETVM
How it was run: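 HEK293-derived lines stably expressing Glosensor cAMP reporter plus full-length human PTHR1 (GP2.3) or ECD-truncated PTHR1 (GD5). Confluent monolayers preincubated at room temperature in CO2-independent medium with 0.5 mM D-luciferin until baseline stable (30 min), then varied agonist concentrations added. Maximal luminescence (12−20 min) used for sigmoidal variable-slope fits.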

[2] = biological target: T1, Parathyroid hormone/parathyroid hormone-related peptide receptor (Homo sapiens); test: Agonist activity at human PTH1 receptor expressed in human GP2.3 cells assessed as induction of cAMP after 12 to 20 mins by luciferase reporter gene assay relative to PTH(1 to 34 residues)-NH2; type: functional, cell-based

CC[C@H](C)[C@H](NC(=O)[C@H](CCC(=O)O)NC(=O)[C@H](CO)NC(=O)[C@@H](NC(=O)[C@@H](N)CO)C(C)C)C(=O)N[C@@H](CCC(N)=O)C(=O)N[C@H](CC(=O)N[C@@H](CCSC)C(=O)N[C@@H](Cc1cnc[nH]1)C(=O)N[C@@H](CC(N)=O)C(=O)N[C@@H](CC(C)C)C(=O)NCC(=O)N[C@@H](CCCCN)C(=O)N[C@@H](Cc1cnc[nH]1)C(=O)N[C@@H](CC(C)C)C(=O)N[C@@H](CC(N)=O)C(=O)N[C@@H](CO)C(=O)N[C@@H](CCSC)C(=O)N[C@@H](CCC(=O)O)C(=O)N[C@@H](CCCNC(=N)N)C(=O)N[C@H](C(=O)N[C@@H](CCC(=O)O)C(=O)N[C@@H](Cc1c[nH]c2ccccc12)C(=O)N[C@@H](CC(C)C)C(=O)N[C@@H](CCCNC(=N)N)C(=O)N[C@@H](CCCCN)C(=O)N[C@@H](CCCCN)C(=O)N[C@@H](CC(C)C)C(=O)N[C@@H](CCC(N)=O)C(=O)N[C@@H](CC(=O)O)C(=O)N[C@H](C(=O)N[C@@H](Cc1cnc[nH]1)C(=O)N[C@@H](CC(N)=O)C(=O)N[C@@H](Cc1ccccc1)C(N)=O)C(C)C)C(C)C)CC(C)C
Activity [1]: Active
fold change (FC) [2]: 12

CC[C@H](C)[C@H](NC(=O)[C@H](CCC(=O)O)NC(=O)[C@H](CO)NC(=O)[C@@H](NC(=O)[C@@H](N)CO)C(C)C)C(=O)N[C@@H](CCC(N)=O)C(=O)N[C@@H](CC(C)C)C(=O)N[C@@H](CCSC)CC(=O)N[C@@H](Cc1cnc[nH]1)C(=O)N[C@@H](CC(N)=O)C(=O)N[C@@H](CC(C)C)C(=O)NCC(=O)N[C@@H](CCCCN)C(=O)N[C@@H](Cc1cnc[nH]1)C(=O)N[C@@H](CC(C)C)C(=O)N[C@@H](CC(N)=O)C(=O)N[C@@H](CO)C(=O)N[C@@H](CCSC)C(=O)N[C@@H](CCC(=O)O)C(=O)N[C@@H](CCCNC(=N)N)C(=O)N[C@H](C(=O)N[C@@H](CCC(=O)O)C(=O)N[C@@H](Cc1c[nH]c2ccccc12)C(=O)N[C@@H](CC(C)C)C(=O)N[C@@H](CCCNC(=N)N)C(=O)N[C@@H](CCCCN)C(=O)N[C@@H](CCCCN)C(=O)N[C@@H](CC(C)C)C(=O)N[C@@H](CCC(N)=O)C(=O)N[C@@H](CC(=O)O)C(=O)N[C@H](C(=O)N[C@@H](Cc1cnc[nH]1)C(=O)N[C@@H](CC(N)=O)C(=O)N[C@@H](Cc1ccccc1)C(N)=O)C(C)C)C(C)C
Activity [1]: Active
fold change (FC) [2]: 205

CC[C@H](C)[C@H](NC(=O)[C@H](CCC(=O)O)NC(=O)[C@H](CO)NC(=O)[C@@H](NC(=O)[C@@H](N)CO)C(C)C)C(=O)N[C@@H](CCC(N)=O)CC(=O)N[C@@H](CC(C)C)C(=O)N[C@@H](CCSC)C(=O)N[C@@H](Cc1cnc[nH]1)C(=O)N[C@@H](CC(N)=O)C(=O)N[C@@H](CC(C)C)C(=O)NCC(=O)N[C@@H](CCCCN)C(=O)N[C@@H](Cc1cnc[nH]1)C(=O)N[C@@H](CC(C)C)C(=O)N[C@@H](CC(N)=O)C(=O)N[C@@H](CO)C(=O)N[C@@H](CCSC)C(=O)N[C@@H](CCC(=O)O)C(=O)N[C@@H](CCCNC(=N)N)C(=O)N[C@H](C(=O)N[C@@H](CCC(=O)O)C(=O)N[C@@H](Cc1c[nH]c2ccccc12)C(=O)N[C@@H](CC(C)C)C(=O)N[C@@H](CCCNC(=N)N)C(=O)N[C@@H](CCCCN)C(=O)N[C@@H](CCCCN)C(=O)N[C@@H](CC(C)C)C(=O)N[C@@H](CCC(N)=O)C(=O)N[C@@H](CC(=O)O)C(=O)N[C@H](C(=O)N[C@@H](Cc1cnc[nH]1)C(=O)N[C@@H](CC(N)=O)C(=O)N[C@@H](Cc1ccccc1)C(N)=O)C(C)C)C(C)C
Activity [1]: Active
fold change (FC) [2]: 160

CC[C@H](C)[C@H](NC(=O)[C@H](CCC(=O)O)NC(=O)C[C@H](CO)NC(=O)[C@@H](NC(=O)[C@@H](N)CO)C(C)C)C(=O)N[C@@H](CCC(N)=O)C(=O)N[C@@H](CC(C)C)C(=O)N[C@@H](CCSC)C(=O)N[C@@H](Cc1cnc[nH]1)C(=O)N[C@@H](CC(N)=O)C(=O)N[C@@H](CC(C)C)C(=O)NCC(=O)N[C@@H](CCCCN)C(=O)N[C@@H](Cc1cnc[nH]1)C(=O)N[C@@H](CC(C)C)C(=O)N[C@@H](CC(N)=O)C(=O)N[C@@H](CO)C(=O)N[C@@H](CCSC)C(=O)N[C@@H](CCC(=O)O)C(=O)N[C@@H](CCCNC(=N)N)C(=O)N[C@H](C(=O)N[C@@H](CCC(=O)O)C(=O)N[C@@H](Cc1c[nH]c2ccccc12)C(=O)N[C@@H](CC(C)C)C(=O)N[C@@H](CCCNC(=N)N)C(=O)N[C@@H](CCCCN)C(=O)N[C@@H](CCCCN)C(=O)N[C@@H](CC(C)C)C(=O)N[C@@H](CCC(N)=O)C(=O)N[C@@H](CC(=O)O)C(=O)N[C@H](C(=O)N[C@@H](Cc1cnc[nH]1)C(=O)N[C@@H](CC(N)=O)C(=O)N[C@@H](Cc1ccccc1)C(N)=O)C(C)C)C(C)C
Activity [1]: Active
fold change (FC) [2]: 55

CC[C@H](C)[C@@H](CC(=O)N[C@@H](CCC(N)=O)C(=O)N[C@@H](CC(C)C)C(=O)N[C@@H](CCSC)C(=O)N[C@@H](Cc1cnc[nH]1)C(=O)N[C@@H](CC(N)=O)C(=O)N[C@@H](CC(C)C)C(=O)NCC(=O)N[C@@H](CCCCN)C(=O)N[C@@H](Cc1cnc[nH]1)C(=O)N[C@@H](CC(C)C)C(=O)N[C@@H](CC(N)=O)C(=O)N[C@@H](CO)C(=O)N[C@@H](CCSC)C(=O)N[C@@H](CCC(=O)O)C(=O)N[C@@H](CCCNC(=N)N)C(=O)N[C@H](C(=O)N[C@@H](CCC(=O)O)C(=O)N[C@@H](Cc1c[nH]c2ccccc12)C(=O)N[C@@H](CC(C)C)C(=O)N[C@@H](CCCNC(=N)N)C(=O)N[C@@H](CCCCN)C(=O)N[C@@H](CCCCN)C(=O)N[C@@H](CC(C)C)C(=O)N[C@@H](CCC(N)=O)C(=O)N[C@@H](CC(=O)O)C(=O)N[C@H](C(=O)N[C@@H](Cc1cnc[nH]1)C(=O)N[C@@H](CC(N)=O)C(=O)N[C@@H](Cc1ccccc1)C(N)=O)C(C)C)C(C)C)NC(=O)[C@H](CCC(=O)O)NC(=O)[C@H](CO)NC(=O)[C@@H](NC(=O)[C@@H](N)CO)C(C)C
Activity [1]: Active
fold change (FC) [2]: 28

CC[C@H](C)[C@H](NC(=O)C[C@@H](CCC(=O)O)NC(=O)[C@H](CO)NC(=O)[C@@H](NC(=O)[C@@H](N)CO)C(C)C)C(=O)N[C@@H](CCC(N)=O)C(=O)N[C@@H](CC(C)C)C(=O)N[C@@H](CCSC)C(=O)N[C@@H](Cc1cnc[nH]1)C(=O)N[C@@H](CC(N)=O)C(=O)N[C@@H](CC(C)C)C(=O)NCC(=O)N[C@@H](CCCCN)C(=O)N[C@@H](Cc1cnc[nH]1)C(=O)N[C@@H](CC(C)C)C(=O)N[C@@H](CC(N)=O)C(=O)N[C@@H](CO)C(=O)N[C@@H](CCSC)C(=O)N[C@@H](CCC(=O)O)C(=O)N[C@@H](CCCNC(=N)N)C(=O)N[C@H](C(=O)N[C@@H](CCC(=O)O)C(=O)N[C@@H](Cc1c[nH]c2ccccc12)C(=O)N[C@@H](CC(C)C)C(=O)N[C@@H](CCCNC(=N)N)C(=O)N[C@@H](CCCCN)C(=O)N[C@@H](CCCCN)C(=O)N[C@@H](CC(C)C)C(=O)N[C@@H](CCC(N)=O)C(=O)N[C@@H](CC(=O)O)C(=O)N[C@H](C(=O)N[C@@H](Cc1cnc[nH]1)C(=O)N[C@@H](CC(N)=O)C(=O)N[C@@H](Cc1ccccc1)C(N)=O)C(C)C)C(C)C
Activity [1]: Active
fold change (FC) [2]: 108

CC[C@H](C)[C@H](NC(=O)[C@H](CCC(=O)O)NC(=O)[C@H](CO)NC(=O)C[C@@H](NC(=O)[C@@H](N)CO)C(C)C)C(=O)N[C@@H](CCC(N)=O)C(=O)N[C@@H](CC(C)C)C(=O)N[C@@H](CCSC)C(=O)N[C@@H](Cc1cnc[nH]1)C(=O)N[C@@H](CC(N)=O)C(=O)N[C@@H](CC(C)C)C(=O)NCC(=O)N[C@@H](CCCCN)C(=O)N[C@@H](Cc1cnc[nH]1)C(=O)N[C@@H](CC(C)C)C(=O)N[C@@H](CC(N)=O)C(=O)N[C@@H](CO)C(=O)N[C@@H](CCSC)C(=O)N[C@@H](CCC(=O)O)C(=O)N[C@@H](CCCNC(=N)N)C(=O)N[C@H](C(=O)N[C@@H](CCC(=O)O)C(=O)N[C@@H](Cc1c[nH]c2ccccc12)C(=O)N[C@@H](CC(C)C)C(=O)N[C@@H](CCCNC(=N)N)C(=O)N[C@@H](CCCCN)C(=O)N[C@@H](CCCCN)C(=O)N[C@@H](CC(C)C)C(=O)N[C@@H](CCC(N)=O)C(=O)N[C@@H](CC(=O)O)C(=O)N[C@H](C(=O)N[C@@H](Cc1cnc[nH]1)C(=O)N[C@@H](CC(N)=O)C(=O)N[C@@H](Cc1ccccc1)C(N)=O)C(C)C)C(C)C
Activity [1]: Active
fold change (FC) [2]: 3.2

CC[C@H](C)[C@H](NC(=O)[C@H](CCC(=O)O)NC(=O)[C@H](CO)NC(=O)[C@@H](NC(=O)C[C@@H](N)CO)C(C)C)C(=O)N[C@@H](CCC(N)=O)C(=O)N[C@@H](CC(C)C)C(=O)N[C@@H](CCSC)C(=O)N[C@@H](Cc1cnc[nH]1)C(=O)N[C@@H](CC(N)=O)C(=O)N[C@@H](CC(C)C)C(=O)NCC(=O)N[C@@H](CCCCN)C(=O)N[C@@H](Cc1cnc[nH]1)C(=O)N[C@@H](CC(C)C)C(=O)N[C@@H](CC(N)=O)C(=O)N[C@@H](CO)C(=O)N[C@@H](CCSC)C(=O)N[C@@H](CCC(=O)O)C(=O)N[C@@H](CCCNC(=N)N)C(=O)N[C@H](C(=O)N[C@@H](CCC(=O)O)C(=O)N[C@@H](Cc1c[nH]c2ccccc12)C(=O)N[C@@H](CC(C)C)C(=O)N[C@@H](CCCNC(=N)N)C(=O)N[C@@H](CCCCN)C(=O)N[C@@H](CCCCN)C(=O)N[C@@H](CC(C)C)C(=O)N[C@@H](CCC(N)=O)C(=O)N[C@@H](CC(=O)O)C(=O)N[C@H](C(=O)N[C@@H](Cc1cnc[nH]1)C(=O)N[C@@H](CC(N)=O)C(=O)N[C@@H](Cc1ccccc1)C(N)=O)C(C)C)C(C)C
Activity [1]: Active
fold change (FC) [2]: 0.7

— ChEMBL document CHEMBL4024754, “Development of Potent, Protease-Resistant Agonists of the Parathyroid Hormone Receptor with Broad β Residue Distribution” (J Med Chem, 2017)
